Data reported in ChEMBL document CHEMBL1125244, “4',5'-unsaturated 5'-halogenated nucleosides. Mechanism-based and competitive inhibitors of S-adenosyl-L-homocysteine hydrolase” (J Med Chem, 1991).
≈ marks a conversion by molar mass, not a printed value. One block for each molecule: values may come before it.

Legend:
Adenosylhomocysteinase [1] = target: T1, Adenosylhomocysteinase (Rattus norvegicus, UniProt P10760); experiment: Competitive inhibitory activity against rat liver S-Adenosyl-homocysteine hydrolase
T1 sequence (P10760 whole entry): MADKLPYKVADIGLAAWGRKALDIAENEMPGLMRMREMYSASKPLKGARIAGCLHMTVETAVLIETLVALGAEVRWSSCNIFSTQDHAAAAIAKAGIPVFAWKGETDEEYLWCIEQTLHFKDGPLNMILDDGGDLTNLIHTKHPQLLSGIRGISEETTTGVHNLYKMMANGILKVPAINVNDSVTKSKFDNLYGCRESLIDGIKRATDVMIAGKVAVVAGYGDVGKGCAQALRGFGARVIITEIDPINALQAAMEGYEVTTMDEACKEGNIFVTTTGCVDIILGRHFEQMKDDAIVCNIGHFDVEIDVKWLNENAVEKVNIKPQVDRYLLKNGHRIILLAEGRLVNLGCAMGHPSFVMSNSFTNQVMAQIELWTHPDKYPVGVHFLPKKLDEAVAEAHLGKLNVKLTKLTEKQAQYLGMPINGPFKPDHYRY

Adenosylhomocysteinase [2] = target: T1, Adenosylhomocysteinase; experiment: Activity determined in rat liver S-Adenosyl-homocysteine hydrolase and expressed as KI values; NA= not applicable
Adenosylhomocysteinase [3] = target: T2, Adenosylhomocysteinase (Mus musculus, UniProt P50247); experiment: Activity determined in mouse liver S-Adenosyl-homocysteine hydrolase and expressed as KI values; NA= not applicable
T2 sequence (P50247 whole entry): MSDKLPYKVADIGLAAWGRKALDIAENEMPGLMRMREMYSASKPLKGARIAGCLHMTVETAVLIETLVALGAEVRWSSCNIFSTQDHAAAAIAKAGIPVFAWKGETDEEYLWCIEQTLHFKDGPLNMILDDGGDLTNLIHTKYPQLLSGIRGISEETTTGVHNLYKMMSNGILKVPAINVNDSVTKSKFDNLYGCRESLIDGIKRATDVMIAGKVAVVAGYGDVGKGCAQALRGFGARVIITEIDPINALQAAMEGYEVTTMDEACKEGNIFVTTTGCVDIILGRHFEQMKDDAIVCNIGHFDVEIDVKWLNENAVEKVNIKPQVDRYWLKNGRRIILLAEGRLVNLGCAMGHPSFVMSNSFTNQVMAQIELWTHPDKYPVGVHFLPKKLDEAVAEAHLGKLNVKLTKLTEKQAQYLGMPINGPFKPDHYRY

[4] = tested on: Moloney murine leukemia virus; experiment: Antiretroviral activity in the XC-plaque assay using Moloney leukemia virus (MoLV) as a model for human immunodeficiency virus (HIV).; assay type: functional, organism-based
Adenosylhomocysteinase [5] = target: T2, Adenosylhomocysteinase; experiment: Activity determined in mouse liver S-adenosyl-L-homocysteine hydrolase and expressed as KI values; NA= not applicable
Procedure, shortened: (§1)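 Partially purified mouse liver enzyme (38–55% ammonium sulfate fraction, stored at –70 °C), assayed in the synthetic direction. The mix held […] potassium phosphate, 2 mM 2-mercaptoethanol, 0.1 mM adenosine plus [³H]adenosine, 10 mM DL-homocysteine and 1.0 μM 2-deoxycoformycin, run 10–20 min at 37 °C. [³H]SAH was separated on Cellex-P and counted. Time-dependent inactivation constants came from the Kitz–Wilson method.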

Adenosylhomocysteinase [6] = target: T1, Adenosylhomocysteinase; experiment: Activity determined in rat liver S-adenosyl-L-homocysteine hydrolase and expressed as Kinactivator values; NA= not applicable
Adenosylhomocysteinase [7] = target: T1, Adenosylhomocysteinase; experiment: Activity determined in rat liver S-adenosyl-L-homocysteine hydrolase and expressed as KI values; NA= not applicable
Adenosylhomocysteinase [8] = target: T2, Adenosylhomocysteinase; experiment: Activity determined in mouse liver S-adenosyl-L-homocysteine hydrolase and expressed as KI values.
[9] = target: Adenosylhomocysteinase (Mus musculus) (UniProt P50247)
Chain of Adenosylhomocysteinase (Mus musculus) (P50247 2-432 limits assumed): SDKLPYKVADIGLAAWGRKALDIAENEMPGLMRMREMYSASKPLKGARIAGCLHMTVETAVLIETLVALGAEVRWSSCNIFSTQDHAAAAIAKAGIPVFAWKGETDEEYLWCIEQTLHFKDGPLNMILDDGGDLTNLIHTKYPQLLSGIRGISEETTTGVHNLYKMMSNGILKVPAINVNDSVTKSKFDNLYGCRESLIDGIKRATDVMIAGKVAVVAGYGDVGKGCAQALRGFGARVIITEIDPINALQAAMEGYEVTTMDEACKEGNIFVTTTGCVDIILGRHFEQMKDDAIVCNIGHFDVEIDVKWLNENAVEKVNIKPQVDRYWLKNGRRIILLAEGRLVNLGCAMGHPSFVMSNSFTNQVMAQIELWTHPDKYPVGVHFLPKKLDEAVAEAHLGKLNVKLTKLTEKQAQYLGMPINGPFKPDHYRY

[10] = target: T3, Adenosylhomocysteinase (Rattus norvegicus) (UniProt P10760)
T3 sequence (whole entry): T1 sequence (P10760 whole entry)

Adenosylhomocysteinase [11] = target: T1, Adenosylhomocysteinase; experiment: (§2) Activity determined in rat liver S-adenosyl-L-homocysteine hydrolase and expressed as KI values.
Adenosylhomocysteinase [12] = target: T1, Adenosylhomocysteinase; experiment: Activity determined in rat liver S-adenosyl-L-homocysteine hydrolase and expressed as Kinactivator values.
Adenosylhomocysteinase [13] = target: T1, Adenosylhomocysteinase; experiment: Activity determined in rat liver S-Adenosyl-L-homocysteine (SAH) Hydrolase and expressed as KI values; NA= not applicable
Adenosylhomocysteinase [14] = target: T2, Adenosylhomocysteinase; experiment: Activity determined in mouse liver S-Adenosyl-L-homocysteine (SAH) Hydrolase and expressed as KI values; NA= not applicable; procedure, shortened: as §1
[15] = target: T3, Adenosylhomocysteinase (Rattus norvegicus); experiment: as §2
Adenosylhomocysteinase [16] = target: T1, Adenosylhomocysteinase; experiment: Time-dependent inhibitory activity against rat liver S-adenosyl-L-homocysteine hydrolase

SMILES: Nc1ncnc2c1ncn2[C@@H]1O/C(=C/F)[C@@H](O)[C@@H]1O
Ki (Adenosylhomocysteinase [1]): 3.2 µM
Ki (Adenosylhomocysteinase [2]): Not Active
Ki (Adenosylhomocysteinase [3]): Not Active
IC50 [4]: 4.4 µg/mL (≈ 16.5 µM)

SMILES: Nc1ncnc2c1ncn2[C@@H]1O/C(=C\F)[C@@H](O)[C@@H]1O
Ki (Adenosylhomocysteinase [1]): 11 µM
Ki (Adenosylhomocysteinase [2]): Not Active
Ki (Adenosylhomocysteinase [3]): Not Active
IC50 [4]: 1.2 µg/mL (≈ 4.49 µM)

SMILES: Nc1ncnc2c1ncn2[C@@H]1O/C(=C/F)[C@@H](O)[C@H]1O
K inact [9]: 0.23 min⁻¹
Ki (Adenosylhomocysteinase [8]): 1.04 µM
K inact [10]: 0.14 min⁻¹
Ki (Adenosylhomocysteinase [11]): 2.4 µM
Ki (Adenosylhomocysteinase [12]): Not Active
IC50 [4]: 0.25 µg/mL (≈ 0.936 µM)

SMILES: Nc1ncnc2c1ncn2[C@@H]1O/C(=C(\F)Cl)[C@@H](O)[C@H]1O
Ki (Adenosylhomocysteinase [5]): Not Active
Ki (Adenosylhomocysteinase [6]): 3 µM
Ki (Adenosylhomocysteinase [7]): Not Active
IC50 [4]: 1.3 µg/mL (≈ 4.31 µM)

SMILES: Nc1ncnc2c1ncn2[C@H]1C[C@H](O)/C(=C\F)O1
Ki (Adenosylhomocysteinase [13]): Not Active
Ki (Adenosylhomocysteinase [14]): Not Active

SMILES: Nc1ncnc2c1ncn2C1O[C@H](C(F)F)[C@@H](O)[C@H]1O (stereo partly specified)
K inact [9]: 0.6 min⁻¹
K inact [15]: 0.04 min⁻¹
Ki (Adenosylhomocysteinase [8]): 10 µM
Ki (Adenosylhomocysteinase [16]): 9.7 µM
Ki (Adenosylhomocysteinase [12]; read-out: Ki): 9.7 µM
IC50 [4]: 0.8 µg/mL (≈ 2.79 µM)

SMILES: Nc1ncnc2c1ncn2[C@@H]1O/C(=C\Cl)[C@@H](O)[C@H]1O
Ki (Adenosylhomocysteinase [5]): Not Active
Ki (Adenosylhomocysteinase [6]): 1.6 µM
Ki (Adenosylhomocysteinase [7]): Not Active
IC50 [4]: 3.3 µg/mL (≈ 11.6 µM)

Results, then the molecule that gave them:

Ki (Adenosylhomocysteinase [5]): Not Active
Ki (Adenosylhomocysteinase [6]): 150 µM
Ki (Adenosylhomocysteinase [7]): Not Active
IC50 [4]: 10 µg/mL (≈ 39.8 µM)
SMILES: Nc1ncnc2c1ncn2[C@H]1C[C@H](O)/C(=C/F)O1

Ki (Adenosylhomocysteinase [8]): 30 µM
IC50 [4]: 1 µg/mL (≈ 3.74 µM)
SMILES: Nc1ncnc2c1ncn2[C@@H]1O[C@H](CO)[C@@H](O)[C@@H]1O [VIDARABINE]

Ki (Adenosylhomocysteinase [1]): 1.5 µM
Ki (Adenosylhomocysteinase [2]): Not Active
Ki (Adenosylhomocysteinase [3]): Not Active
IC50 [4]: 0.1 µg/mL (≈ 0.331 µM)
SMILES: Nc1ncnc2c1ncn2[C@@H]1O/C(=C(/F)Cl)[C@@H](O)[C@H]1O

K inact [9]: 0.28 min⁻¹
Ki (Adenosylhomocysteinase [8]): 0.55 µM
K inact [10]: 0.8 min⁻¹
Ki (Adenosylhomocysteinase [11]): 6.5 µM
Ki (Adenosylhomocysteinase [12]): Not Active
IC50 [4]: 0.05 µg/mL (≈ 0.187 µM)
SMILES: Nc1ncnc2c1ncn2[C@@H]1O/C(=C\F)[C@@H](O)[C@H]1O
